Bioassay records as filed in PubChem.
Apaf-1 inh: blocks human Apaf-1 apoptosome activity; O14727; reconstituted apoptosome caspase-3 activity, DEVD-Rh110 fluorescence; inhibition, % at 20 µM; 330,000 tested, 0.71% active; AID 489030; active = inhibition of at least 40% at 20 µM;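 also: plate controls were DMSO wells for no effect and DEVD-CHO caspase inhibitor wells for full effect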
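Material: reconstituted apoptosome with Apaf-1, cytochrome c, caspase-9, procaspase-3, dATP; medium: pH 7.5 Hepes buffer with CHAPS, BSA, DTT; also added: cytochrome c and DEVD-Rh110 substrate; timing: 30 min plus 50 min, RT; signal: Rh110 fluorescence intensity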
PAFAH1B2 inh: inhibitors of human PAFAH1B2. AID 492953. P68402. 340,000 tested, 1.2% active. recombinant PAFAH1B2, FP-rhodamine activity probe, fluorescence polarization. inhibition, % at 3.39 µM;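 active = inhibition above the mean of all tested compounds plus 3 SD, cut at about 24% in these data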;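 also: 0% = enzyme with DMSO and 100% = wells lacking PAFAH1B2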
PAFAH2 inh: inhibitors of human PAFAH2 | Q99487 | recombinant PAFAH2, FP-rhodamine activity probe, fluorescence polarization | 340,000 tested, 0.99% active | inhibition, % at 3.39 µM;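 active = inhibition above the mean over all tested compounds plus 3 SD, cut at about 30% in these data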;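 also: inhibitors block probe labeling of enzyme so polarization drops; 0% = enzyme with DMSO and 100% = wells lacking PAFAH2 protein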
TDP2 absorb: blocks human TDP2 phosphodiesterase activity; O95551; recombinant TDP2, T5PNP hydrolysis, p-nitrophenol absorbance 415 nm; inhibition, % at 12.8 µM; 370,000 tested, 0.34% active; AID 720702;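 active = inhibition above the mean of all tested compounds plus 3 SD, set per campaign, cut at about 25% in these data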;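 also: 0% = DMSO with enzyme and 100% = buffer with substrate but no TDP2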
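Test system: Human TDP2 enzyme | Reagent: 5 mM T5PNP | Compound dosing: 12.8 µM single point, 1% DMSO | Incubation: Enzyme reaction with compound for 2 h at 37 °C | Technique: p-Nitrophenol epi absorbance | Read-out: % inhibition relative to enzyme-containing and enzyme-free wells | Benchmarks: High control without enzyme, low control DMSO plus TDP2 | Replicates: Singlicate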
PAFAH1B3 FP inh: PAFAH1B3 (human) inhibition; recombinant PAFAH1B3, FP-rhodamine probe, fluorescence polarization; 340,000 tested, 0.28% active; Q15102; inhibition, % at 3.39 µM;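 active = inhibition above the screen-wide average of all tested compounds plus 3 SD, cut at about 25% in these data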;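 also: 0% = enzyme with DMSO only and 100% = wells lacking PAFAH1B3 protein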
Apaf-1 inh conf: confirmation of Apaf-1 inhibitors. shares compounds with Apaf-1 inh. reconstituted apoptosome, caspase-3 DEVD-Rh110 fluorescence. inhibition, % at 20 µM. 1,800 tested, 25% active. AID 504614;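 active = mean inhibition of at least 40% at 20 µM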;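 also: plate controls were DMSO wells for no effect and DEVD-CHO caspase inhibitor control wells for full effect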
Rh110 interf inh: interferes with Rh110 fluorescence, flagging false Apaf-1 inhibitors. 1,800 tested, under 10 active. AID 504615. activation (fluorescence interference), % at 20 µM. Rh110 fluorescence interference, quenched caspase reaction. shares compounds with Apaf-1 inh;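 active = signal rise of 40% or more at 20 µM, treated as a fluorescence artifact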
Apaf1 inh interf: Apaf-1 inhibitor counter-screen fluorescence artifact | shares compounds with Apaf-1 inh | fluorescence interference counterscreen, Apaf-1 assay format | IC50, µM | 460 tested, under 10 active; call rule not given here
PAFAH1B3 conf FP: confirmation of human PAFAH1B3 inhibitors; shares compounds with PAFAH1B3 FP inh; recombinant PAFAH1B3, FP-Rh activity-based probe, fluorescence polarization; inhibition, % at 3.39 µM; 390 tested, 30% active;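 active = average inhibition over triplicate runs above the hit cutoff set in the earlier primary screen, cut at about 25% in these data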;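 also: 0% = enzyme with DMSO and 100% = wells lacking PAFAH1B3 protein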
TDP2 inh conf: human TDP2 inhibition, confirmation. inhibition, % at 12.8 µM. recombinant human TDP2, absorbance read-out. 1,100 tested, 22% active. shares compounds with TDP2 absorb; in the data active = inhibition above about 25%;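 also: 0% = vehicle with enzyme and 100% = no enzyme buffer only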
* marks the source's active call; other numbers are inactive results; nt = no result given. Hits are enriched below; roughly 2.3% of the tested compounds scored in any of these assays.

SMILES	Apaf-1 inh	PAFAH1B2 inh	PAFAH2 inh	TDP2 absorb	PAFAH1B3 FP inh	Apaf-1 inh conf	Rh110 interf inh	PAFAH1B3 conf FP	TDP2 inh conf	others
Cc1ccc(C)c(N2C(=N)S/C(=C\c3ccc(-c4ccccc4C(=O)O)o3)C2=O)c1	nt	5	19	-8	6	nt	nt	nt	nt
Oc1ccccc1CNc1cccc2cccnc12	95*	1	2	35*	14	12	6	nt	6
CC(C)(C)OC(=O)N1CCC2CCN(S(C)(=O)=O)CC21 (stereo unspecified)	nt	nt	nt	8	nt	nt	nt	nt	nt
COc1ccc(OC)c2c1C(=O)c1ccccc1C2=O	63*	nt	nt	56*	nt	-1	-7	nt	7
COc1ccc(-c2cc(=O)[nH][nH]2)cc1OC	77*	1	0	87*	2	13	-6	nt	17
CCN(CC)CCNC(=O)c1ccc(NC(=O)c2cn(-c3ccccc3)nc2-c2cccs2)cc1	25	-12	-11	-7	-17	nt	nt	nt	nt
C[C@@H]1O[C@@H](n2c3ccc(Cl)cc3c3ccc4c5cc(Cl)ccc5[nH]c4c32)[C@H](O)[C@H](O)[C@H]1O	nt	nt	nt	-9	nt	nt	nt	nt	nt
COc1cc(OC)c(-c2c3cc(O)c(=O)cc-3oc3cc(O)c(O)cc23)cc1OC	-3	-141	-240	-5	-254	nt	nt	nt	nt
CC(=O)c1ccc2c(c1)C1C=CCC1C(c1ccncc1)N2 (stereo unspecified)	60*	1	16	32*	2	30	7	nt	14
COc1ccccc1NC1=C(N2CCCCC2)C(=O)c2ccccc2C1=O	95*	7	13	nt	42*	95*	4	21	nt	Apaf1 inh interf=>100
O=C(/C=C/c1ccc(O)cc1)c1ccc(NC2=C(N3CCCCC3)C(=O)c3ccccc3C2=O)cc1	76*	14	25	49*	54*	95*	0	22	45*	Apaf1 inh interf=>100
COc1ccc(CNC(=O)COC(=O)C2CC2C)cc1OC (stereo unspecified)	0	3	8	18	5	nt	nt	nt	nt
CCC(=Nc1ccc(N)cc1)C1=C(O)C(C(=O)OC)C(C)(C)CC1=O (stereo unspecified)	61*	-2	9	55*	12	19	2	nt	17
CCN1CCN(C2=C(NS(=O)(=O)c3ccc(C)cc3)C(=O)c3ccccc3C2=O)CC1	77*	8	-2	25*	6	35	4	nt	13
N#Cc1cc2ccc(N3CCOCC3)cc2cc1C#N	82*	7	18	69*	60*	10	10	15	6
Cc1ccccc1S(=O)(=O)N(C)C[C@@H]1OCc2cn(nn2)CCCC(=O)N([C@@H](C)CO)C[C@H]1C	nt	nt	nt	6	nt	nt	nt	nt	nt
NS(=O)(=O)c1cc(C(=O)OCC(=O)NC2CCCCCCC2)ccc1Cl	0	16	9	20	6	nt	nt	nt	nt
CC(=O)N1CCn2c3c(c(=O)c4cc(C)ccc42)CCC31 (stereo unspecified)	73*	10	-2	34*	41*	17	-1	16	50*
CCN(CC(=O)Nc1cc(S(=O)(=O)N2CCCCC2)ccc1Cl)Cc1ccccc1	20	-2	6	4	4	nt	nt	nt	nt
C=CCc1cccc(/C=N/NC(=O)CNc2cccc3ccccc23)c1O	96*	9	-30	-6	26*	13	4	17	nt
CN1CCN(C(=O)CCCN2C(=O)/C(=C/c3ccccc3)SC2=S)CC1	12	-2	2	8	2	nt	nt	nt	nt
O=C(COC(=O)Cc1cccs1)Nc1ccccc1Cl	-1	4	10	6	9	nt	nt	nt	nt
Cn1c(SCCS(=O)(=O)c2ccc(Cl)cc2)nnc1-c1ccccc1	-2	3	3	-9	-5	nt	nt	nt	nt
COC(=O)c1ccccc1-c1ccc(C(c2c(C)[nH][nH]c2=O)c2c(C)[nH][nH]c2=O)o1	79*	1	2	78*	8	30	6	nt	36*
Cc1ccc(NC2=C(NC(=O)c3ccccc3)C(=O)c3ccccc3C2=O)cc1Cl	67*	9	12	29*	18	64*	7	nt	17	Apaf1 inh interf=>100
SMILES	Apaf-1 inh	PAFAH1B2 inh	PAFAH2 inh	TDP2 absorb	PAFAH1B3 FP inh	Apaf-1 inh conf	Rh110 interf inh	PAFAH1B3 conf FP	TDP2 inh conf	others
O=C1C(Nc2ccccc2)=C(N2CCCCC2)C(=O)c2ccccc21	93*	17	37*	59*	60*	90*	-4	nt	57*	Apaf1 inh interf=>100
CCN(CC)C(=O)CC[C@H]1CC[C@]2(CCCN(C(=O)C(C)(C)C)C2)O1	nt	nt	nt	0	nt	nt	nt	nt	nt
CCCN1C(=O)c2n[nH]c(C(C)C)c2C1c1cccc(C(F)(F)F)c1 (stereo unspecified)	nt	nt	nt	5	nt	nt	nt	nt	nt
C[C@H]1[C@@H](NC(=O)C#Cc2ccccc2)CC[C@@]23CCCN2C(=O)CCC[C@@H]13	nt	nt	nt	-2	nt	nt	nt	nt	nt
CN(C)CCCNc1cc(O)c2ncccc2c1	77*	3	0	14	29*	55*	3	13	nt	Apaf1 inh interf=>100
Cc1ccc(NC2=C(N3CCCCC3)C(=O)c3ccccc3C2=O)cc1	81*	12	29	56*	41*	95*	3	17	61*	Apaf1 inh interf=>100
CCOC(=O)N1CCN(C2=C(NS(=O)(=O)c3ccc(NC(C)=O)cc3)C(=O)c3ccccc3C2=O)CC1	83*	6	11	28*	10	25	11	nt	24
NC(=O)CCC(NS(=O)(=O)c1ccc(Cl)cc1)C(=O)NCC1CCCCC1 (stereo unspecified)	8	12	-2	-1	0	nt	nt	nt	nt
O=c1c2cc(NC(=S)NC3CCCC3)ccc2nc2n1CCCCC2	2	8	2	8	-4	nt	nt	nt	nt
CCOc1cccc(-c2cc(=O)[nH][nH]2)c1	44*	6	-6	45*	9	9	4	nt	10
CC1=NN(c2ccccc2)C(=O)C1	41*	6	2	66*	-3	15	5	nt	8
COc1ccc(C(=O)c2c(C(F)(F)F)oc3c2C(=O)c2ccccc2C3=O)cc1	79*	10	4	nt	27*	84*	14	25	nt	Apaf1 inh interf=>100
CCOC(=O)[C@]12CCCC=C1N(CCCOC)C(=O)[C@@H]2CC(=O)NCc1cccc2ccccc12	nt	nt	nt	-2	nt	nt	nt	nt	nt
COC(=O)c1c(-c2c(Cl)cccc2Cl)noc1NC(=O)NN1CCOCC1	-5	5	27	4	-1	nt	nt	nt	nt
O=C(CCl)NCCN1C(=O)S/C(=C\c2cccnc2)C1=O	-5	-7	-1	6	-2	nt	nt	nt	nt
